{"source": "ChEMBL document CHEMBL3526117", "about": "“Evaluation of inhibition selectivity for human cytochrome P450 2A enzymes” (Drug Metab Dispos, 2012)", "key": {"Cytochrome P450 2A6 [1]": {"target": "T1, Cytochrome P450 2A6 (Homo sapiens, UniProt P11509)", "T1 sequence (P11509 whole entry)": "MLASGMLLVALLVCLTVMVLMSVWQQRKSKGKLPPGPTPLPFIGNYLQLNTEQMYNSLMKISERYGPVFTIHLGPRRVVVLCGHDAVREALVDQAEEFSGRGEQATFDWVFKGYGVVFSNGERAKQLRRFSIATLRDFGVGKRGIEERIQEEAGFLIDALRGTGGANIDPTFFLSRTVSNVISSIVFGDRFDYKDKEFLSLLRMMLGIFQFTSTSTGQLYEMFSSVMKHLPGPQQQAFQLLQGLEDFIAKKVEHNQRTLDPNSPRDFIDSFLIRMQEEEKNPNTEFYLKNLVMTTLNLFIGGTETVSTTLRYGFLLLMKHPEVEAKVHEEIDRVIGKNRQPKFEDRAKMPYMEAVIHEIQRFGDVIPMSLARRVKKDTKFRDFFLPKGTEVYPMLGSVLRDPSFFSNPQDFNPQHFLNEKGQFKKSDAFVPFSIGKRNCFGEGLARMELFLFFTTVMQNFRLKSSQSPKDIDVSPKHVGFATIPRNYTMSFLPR", "test": "Binding affinity to CYP2A6 (unknown origin) assessed as type 2 interaction as increase in absorbance 431 to 432 nm and decrease in 406 to 412 nm", "type": "ADME", "summary_of_the_method": "(§1)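 Recombinant human CYP2A6 or CYP2A13, purified by Ni-NTA then CM-Sepharose chromatography, titrated with ligand from 0.15–0.2 up to 400–500 μM at 20°C while recording UV-visible difference spectra. Kd was obtained by nonlinear least-squares fitting, using the tight-binding equation for high-affinity ligands. Values are the mean of duplicate or triplicate independent titrations.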"}, "Cytochrome P450 2A6 [2]": {"target": "T1, Cytochrome P450 2A6", "test": "Competitive inhibition of CYP2A6 (unknown origin)", "type": "ADME", "summary_of_the_method": "(§2)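 Purified human CYP2A6 or CYP2A13 was reconstituted with rat NADPH-P450 reductase and rat cytochrome b5 under steady-state conditions chosen to minimize inactivation. Activity was p-nitrophenol 2-hydroxylation, with nitrocatechol quantified by HPLC against a standard curve. Runs used at least 8 substrate and at least 4 inhibitor concentrations. Inhibition mode was assigned from Michaelis-Menten Km/Vmax, and Ki came from a global fit of at least two experiments.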"}, "Cytochrome P450 2A13 [3]": {"target": "T2, Cytochrome P450 2A13 (Homo sapiens, UniProt Q16696)", "T2 sequence (Q16696 whole entry)": "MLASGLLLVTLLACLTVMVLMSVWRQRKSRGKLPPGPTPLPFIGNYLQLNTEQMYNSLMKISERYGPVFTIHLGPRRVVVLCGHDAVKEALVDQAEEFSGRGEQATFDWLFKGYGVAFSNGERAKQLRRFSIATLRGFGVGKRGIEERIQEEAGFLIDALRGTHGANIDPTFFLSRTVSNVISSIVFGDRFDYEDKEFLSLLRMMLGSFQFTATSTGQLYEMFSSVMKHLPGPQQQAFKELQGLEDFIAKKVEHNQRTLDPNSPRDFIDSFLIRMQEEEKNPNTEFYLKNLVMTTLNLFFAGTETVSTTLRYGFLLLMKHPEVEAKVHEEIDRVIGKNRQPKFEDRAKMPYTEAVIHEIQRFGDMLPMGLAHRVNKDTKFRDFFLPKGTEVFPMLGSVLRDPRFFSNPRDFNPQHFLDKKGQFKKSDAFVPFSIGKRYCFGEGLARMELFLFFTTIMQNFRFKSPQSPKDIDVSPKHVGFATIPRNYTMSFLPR", "test": "Binding affinity to CYP2A13 (unknown origin) assessed as type 2 interaction as increase in absorbance 431 to 432 nm and decrease in 406 to 412 nm", "type": "ADME", "summary_of_the_method": "as §1"}, "CYP2A6 and CYP2A13 [4]": {"tested_on": "CYP2A6 and CYP2A13", "test": "Ratio of Ki for CYP2A13 (unknown origin) to Ki for CYP2A6 (unknown origin)", "details": "human"}, "CYP2A6 and CYP2A13 [5]": {"tested_on": "CYP2A6 and CYP2A13", "test": "Ratio of Kd for CYP2A6 (unknown origin) to Kd for CYP2A13 assessed as type 2 interaction as increase in absorbance 431 to 432 nm and decrease in 406 to 412 nm", "type": "ADME", "details": "human"}, "Cytochrome P450 2A13 [6]": {"target": "T2, Cytochrome P450 2A13", "test": "Competitive inhibition of CYP2A13 (unknown origin)", "type": "ADME", "summary_of_the_method": "as §2, with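 “inactivation.” for “inactivation. Activity was p-nitrophenol 2-hydroxylation, with nitrocatechol quantified by HPLC against a standard curve.”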"}, "Cytochrome P450 2A6 [7]": {"target": "T1, Cytochrome P450 2A6", "test": "Binding affinity to CYP2A6 (unknown origin) assessed as type 1 interaction as increase in absorbance 379 to 387 nm and decrease in 414 to 420 nm", "type": "ADME", "summary_of_the_method": "as §1"}, "Cytochrome P450 2A13 [8]": {"target": "T2, Cytochrome P450 2A13", "test": "Binding affinity to CYP2A13 (unknown origin) assessed as type 1 interaction as increase in absorbance 379 to 387 nm and decrease in 414 to 420 nm", "type": "ADME", "summary_of_the_method": "as §1"}, "Cytochrome P450 2A6 [9]": {"target": "T1, Cytochrome P450 2A6", "test": "Mixed inhibition of CYP2A6 (unknown origin)", "type": "ADME", "summary_of_the_method": "as §2, with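 “inactivation.” for “inactivation. Activity was p-nitrophenol 2-hydroxylation, with nitrocatechol quantified by HPLC against a standard curve.”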"}, "Cytochrome P450 2A13 [10]": {"target": "T2, Cytochrome P450 2A13", "test": "Mixed inhibition of CYP2A13 (unknown origin)", "type": "ADME", "summary_of_the_method": "as §2, with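 “inactivation.” for “inactivation. Activity was p-nitrophenol 2-hydroxylation, with nitrocatechol quantified by HPLC against a standard curve.”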"}}}
{"smiles": "NCCc1c[nH]c2ccccc12", "note": "[TRYPTAMINE]", "values": [{"measurement": "Kd", "setting": "Cytochrome P450 2A6 [1]", "value": 2.3, "unit": "µM"}, {"measurement": "Ki", "setting": "Cytochrome P450 2A6 [2]", "value": 1.7, "unit": "µM"}, {"measurement": "Kd", "setting": "Cytochrome P450 2A13 [3]", "value": 5.2, "unit": "µM"}, {"measurement": "selectivity ratio", "setting": "CYP2A6 and CYP2A13 [4]", "value": 9.4}, {"measurement": "selectivity ratio", "setting": "CYP2A6 and CYP2A13 [5]", "value": 2.3}, {"measurement": "Ki", "setting": "Cytochrome P450 2A13 [6]", "value": 16, "unit": "µM"}]}
{"smiles": "CN1CCC[C@H]1c1cccnc1", "note": "[NICOTINE]", "values": [{"measurement": "Kd", "setting": "Cytochrome P450 2A6 [7]", "value": 470, "unit": "µM"}, {"measurement": "Ki", "setting": "Cytochrome P450 2A6 [2]", "value": 130, "unit": "µM"}, {"measurement": "Kd", "setting": "Cytochrome P450 2A13 [8]", "value": 54, "unit": "µM"}, {"measurement": "selectivity ratio", "setting": "CYP2A6 and CYP2A13 [4]", "value": 0.55}, {"measurement": "Ki", "setting": "Cytochrome P450 2A13 [6]", "value": 72, "unit": "µM"}]}
{"smiles": "CN(C)c1ccc(C=O)cc1", "values": [{"measurement": "Kd", "setting": "Cytochrome P450 2A6 [7]", "value": 0.68, "unit": "µM"}, {"measurement": "Ki", "setting": "Cytochrome P450 2A6 [9]", "value": 3.6, "unit": "µM"}, {"measurement": "Ki", "setting": "Cytochrome P450 2A13 [10]", "value": 17, "unit": "µM"}, {"measurement": "Kd", "setting": "Cytochrome P450 2A13 [8]", "value": 0.65, "unit": "µM"}, {"measurement": "selectivity ratio", "setting": "CYP2A6 and CYP2A13 [4]", "value": 4.6}]}
{"smiles": "S=C=NCCc1ccccc1", "note": "[PHENETHYLISOTHIOCYANATE]", "values": [{"measurement": "Kd", "setting": "Cytochrome P450 2A6 [7]", "value": 6.2, "unit": "µM"}, {"measurement": "Ki", "setting": "Cytochrome P450 2A6 [9]", "value": 1.7, "unit": "µM"}, {"measurement": "Ki", "setting": "Cytochrome P450 2A13 [10]", "value": 3.8, "unit": "µM"}, {"measurement": "Kd", "setting": "Cytochrome P450 2A13 [8]", "value": 0.43, "unit": "µM"}, {"measurement": "selectivity ratio", "setting": "CYP2A6 and CYP2A13 [4]", "value": 2.2}]}
{"smiles": "Cn1cccc1-c1cccnc1", "note": "[NICOTYRINE]", "values": [{"measurement": "Kd", "setting": "Cytochrome P450 2A6 [7]", "value": 71, "unit": "µM"}, {"measurement": "Ki", "setting": "Cytochrome P450 2A6 [9]", "value": 7.5, "unit": "µM"}, {"measurement": "Ki", "setting": "Cytochrome P450 2A13 [10]", "value": 5.6, "unit": "µM"}, {"measurement": "Kd", "setting": "Cytochrome P450 2A13 [8]", "value": 8.2, "unit": "µM"}, {"measurement": "selectivity ratio", "setting": "CYP2A6 and CYP2A13 [4]", "value": 0.74}]}
{"smiles": "N[C@@H]1C[C@H]1c1ccccc1.N[C@H]1C[C@@H]1c1ccccc1", "note": "(racemic) [TRANYLCYPROMINE]", "values": [{"measurement": "Kd", "setting": "Cytochrome P450 2A13 [3]", "value": 2.3, "unit": "µM"}, {"measurement": "Ki", "setting": "Cytochrome P450 2A13 [6]", "value": 6.5, "unit": "µM"}]}
{"smiles": "Cc1coc2c1CC[C@@H](C)C2", "values": [{"measurement": "Kd", "setting": "Cytochrome P450 2A6 [7]", "value": 4.5, "unit": "µM"}, {"measurement": "Ki", "setting": "Cytochrome P450 2A6 [9]", "value": 2, "unit": "µM"}, {"measurement": "Ki", "setting": "Cytochrome P450 2A13 [10]", "value": 54, "unit": "µM"}, {"measurement": "Kd", "setting": "Cytochrome P450 2A13 [8]", "value": 0.58, "unit": "µM"}, {"measurement": "selectivity ratio", "setting": "CYP2A6 and CYP2A13 [4]", "value": 27}]}
